ChEMBL document CHEMBL2380279 (Bioorg Med Chem Lett, 2013)

Tests used:
Homo sapiens [1] = organism: Homo sapiens; assay: Selectivity ratio of Ki for delta opioid receptor (unknown origin) to Ki for kappa opioid receptor (unknown origin)
[2] = target: T1, Kappa-type opioid receptor (Homo sapiens, UniProt P41145); assay: Displacement of [3H]U69593 from kappa opioid receptor (unknown origin)
Summary of the method: (§1)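 Competition radioligand binding. Ki was determined against [3H]DAMGO for MOR, [3H]DADLE for DOR and […] for KOR. Values are the mean of three experiments, each run in duplicate.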

Mu-type opioid receptor = Mu-type opioid receptor (Homo sapiens, UniProt P35372); assay: Displacement of [3H]DAMGO from mu opioid receptor (unknown origin); summary of the method: as §1
Chain of Mu-type opioid receptor (P35372 whole entry): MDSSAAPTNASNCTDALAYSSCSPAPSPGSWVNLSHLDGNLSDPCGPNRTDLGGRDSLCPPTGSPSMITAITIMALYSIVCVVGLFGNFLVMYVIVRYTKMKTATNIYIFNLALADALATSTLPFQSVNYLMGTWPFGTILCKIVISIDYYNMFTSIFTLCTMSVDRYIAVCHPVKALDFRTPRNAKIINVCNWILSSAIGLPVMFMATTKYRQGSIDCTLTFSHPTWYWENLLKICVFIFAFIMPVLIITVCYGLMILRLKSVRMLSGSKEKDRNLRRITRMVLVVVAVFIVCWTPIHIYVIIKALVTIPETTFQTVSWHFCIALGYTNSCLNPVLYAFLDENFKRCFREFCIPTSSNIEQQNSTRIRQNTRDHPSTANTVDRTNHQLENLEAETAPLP

[3] = target: Delta-type opioid receptor (Homo sapiens, UniProt P41143); assay: Displacement of [3H]DADLE from delta opioid receptor (unknown origin); summary of the method: as §1
Chain of Delta-type opioid receptor (P41143 whole entry): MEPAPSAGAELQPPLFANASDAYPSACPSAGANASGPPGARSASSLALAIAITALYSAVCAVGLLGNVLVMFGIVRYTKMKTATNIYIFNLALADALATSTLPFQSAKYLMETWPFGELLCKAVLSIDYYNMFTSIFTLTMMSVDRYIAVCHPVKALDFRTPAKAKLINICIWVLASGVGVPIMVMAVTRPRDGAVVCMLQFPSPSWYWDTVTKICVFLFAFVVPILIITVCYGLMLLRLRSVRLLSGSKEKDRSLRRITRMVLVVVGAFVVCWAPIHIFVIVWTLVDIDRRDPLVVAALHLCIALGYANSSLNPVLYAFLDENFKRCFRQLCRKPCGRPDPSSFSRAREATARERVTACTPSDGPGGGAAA

[4] = target: T1, Kappa-type opioid receptor; assay: Agonist activity at kappa opioid receptor in human HEK293 cells assessed as stimulation of Galphai signaling by cAMP assay; assay type: functional, cell-based
Summary of the method: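 Live HEK293 cells carrying the cAMP biosensor GloSensor-22F. Galphai activation through KOR was read from the cAMP signal. EC50 reported as mean ± SD.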

Homo sapiens [5] = organism: Homo sapiens; assay: Selectivity ratio of Ki for mu opioid receptor (unknown origin) to Ki for kappa opioid receptor (unknown origin)

T1 sequence (P41145 whole entry): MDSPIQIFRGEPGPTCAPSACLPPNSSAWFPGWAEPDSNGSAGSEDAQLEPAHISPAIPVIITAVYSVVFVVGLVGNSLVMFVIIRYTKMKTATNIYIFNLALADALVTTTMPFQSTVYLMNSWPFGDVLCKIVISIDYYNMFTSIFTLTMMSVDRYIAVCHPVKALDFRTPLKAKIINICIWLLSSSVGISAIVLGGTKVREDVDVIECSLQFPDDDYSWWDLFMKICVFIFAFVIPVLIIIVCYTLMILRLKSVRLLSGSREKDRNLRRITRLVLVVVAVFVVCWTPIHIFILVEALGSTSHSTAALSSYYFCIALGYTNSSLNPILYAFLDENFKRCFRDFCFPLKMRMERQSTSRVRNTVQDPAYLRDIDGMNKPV

Compound | Ratio Ki (Homo sapiens [1]) | Ki [2] | Ki (Mu-type opioid receptor) | Ki [3] | EC50 [4] | Ratio Ki (Homo sapiens [5])
CCOC(=O)CCC(=O)O[C@H]1C[C@@H](C(=O)OC)[C@]2(C)CC[C@H]3C(=O)O[C@H](c4ccoc4)C[C@]3(C)[C@H]2C1=O | > 23 | 0.437 µM | > 10 µM | > 10 µM | – | –
COC(=O)[C@@H]1C[C@H](OC(=O)CSC#N)C(=O)[C@H]2[C@@]1(C)CC[C@H]1C(=O)O[C@H](c3ccoc3)C[C@]21C [22-THIOCYANATOSALVINORIN A] | – | – | > 10 µM | > 10 µM | – | –
COC(=O)CC(=O)O[C@H]1C[C@@H](C(=O)OC)[C@]2(C)CC[C@H]3C(=O)O[C@H](c4ccoc4)C[C@]3(C)[C@H]2C1=O | 2160 | 0.002 µM | > 10 µM | 4.32 µM | 0.137 µM | –
CCOC(=O)CC(=O)O[C@H]1C[C@@H](C(=O)OC)[C@]2(C)CC[C@H]3C(=O)O[C@H](c4ccoc4)C[C@]3(C)[C@H]2C1=O [ETHYLSALVINORINB-2-O-MALONATE] | > 476 | 0.021 µM | > 10 µM | > 10 µM | 0.052 µM | –
COC(=O)CCCC(=O)O[C@H]1C[C@@H](C(=O)OC)[C@]2(C)CC[C@H]3C(=O)O[C@H](c4ccoc4)C[C@]3(C)[C@H]2C1=O | > 33 | 0.302 µM | 5.01 µM | > 10 µM | – | 16
COC(=O)[C@@H]1C[C@H](OC(=O)CCC(=O)O)C(=O)[C@H]2[C@@]1(C)CC[C@H]1C(=O)O[C@H](c3ccoc3)C[C@]21C | – | 4.07 µM | > 10 µM | > 10 µM | – | –
COC(=O)[C@@H]1C[C@H](O)C(=O)[C@H]2[C@@]1(C)CC[C@H]1C(=O)O[C@H](c3ccoc3)C[C@]21C [SALVINORIN B] | – | – | > 10 µM | > 10 µM | – | –
COC(=O)[C@@H]1C[C@H](OC(=O)CC(=O)OC(C)(C)C)C(=O)[C@H]2[C@@]1(C)CC[C@H]1C(=O)O[C@H](c3ccoc3)C[C@]21C | > 67 | 0.148 µM | > 10 µM | > 10 µM | – | –
COC(=O)CCCCC(=O)O[C@H]1C[C@@H](C(=O)OC)[C@]2(C)CC[C@H]3C(=O)O[C@H](c4ccoc4)C[C@]3(C)[C@H]2C1=O | > 17 | 0.575 µM | > 10 µM | > 10 µM | – | –
COC(=O)CCC(=O)O[C@H]1C[C@@H](C(=O)OC)[C@]2(C)CC[C@H]3C(=O)O[C@H](c4ccoc4)C[C@]3(C)[C@H]2C1=O | > 277 | 0.036 µM | > 10 µM | > 10 µM | 0.855 µM | –
CCOC(=O)/C=C/C(=O)O[C@H]1C[C@@H](C(=O)OC)[C@]2(C)CC[C@H]3C(=O)O[C@H](c4ccoc4)C[C@]3(C)[C@H]2C1=O | > 23 | 0.427 µM | 0.724 µM | > 10 µM | – | 2
COC(=O)/C=C/C(=O)O[C@H]1C[C@@H](C(=O)OC)[C@]2(C)CC[C@H]3C(=O)O[C@H](c4ccoc4)C[C@]3(C)[C@H]2C1=O | > 256 | 0.039 µM | 0.711 µM | > 10 µM | 0.07 µM | 18
COC(=O)[C@@H]1C[C@H](OC(=O)CCCC(=O)O)C(=O)[C@H]2[C@@]1(C)CC[C@H]1C(=O)O[C@H](c3ccoc3)C[C@]21C | > 38 | 0.263 µM | 4.57 µM | > 10 µM | – | 17
COC(=O)[C@@H]1C[C@H](OC(=O)c2ccccc2C(=O)O)C(=O)[C@H]2[C@@]1(C)CC[C@H]1C(=O)O[C@H](c3ccoc3)C[C@]21C | > 4 | 2.29 µM | > 10 µM | > 10 µM | – | –
COC(=O)[C@@H]1C[C@H](OC(=O)/C=C\C(=O)O)C(=O)[C@H]2[C@@]1(C)CC[C@H]1C(=O)O[C@H](c3ccoc3)C[C@]21C | 1 | > 10 µM | > 10 µM | > 10 µM | – | 1
